Measured values taken from ChEMBL document CHEMBL1145249, “A potent and selective nonpeptide antagonist of the melanocortin-4 receptor induces food intake in satiated mice” (Bioorg Med Chem Lett, 2005).

Columns and labels:
Melanocortin receptor 3 = Melanocortin receptor 3 (Homo sapiens, UniProt P41968); experiment: Binding affinity for melanocortin-3 receptor transfected in HEK 293 cells using [125I]NDP-MSH as radioligand; format: cell-based, HEK293
Method in brief: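 Competition binding at human MC3 or MC4 receptor stably transfected into HEK293 cells, displacing [125I]-NDP-MSH radioligand; Ki reported; values averaged from three or more independent measurements.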

Melanocortin receptor 4 [1] = target: T1, Melanocortin receptor 4 (Homo sapiens, UniProt P32245); experiment: Binding affinity for melanocortin-4 receptor transfected in HEK 293 cells using [125I]NDP-MSH as radioligand; format: cell-based, HEK293
T1 sequence (P32245 whole entry): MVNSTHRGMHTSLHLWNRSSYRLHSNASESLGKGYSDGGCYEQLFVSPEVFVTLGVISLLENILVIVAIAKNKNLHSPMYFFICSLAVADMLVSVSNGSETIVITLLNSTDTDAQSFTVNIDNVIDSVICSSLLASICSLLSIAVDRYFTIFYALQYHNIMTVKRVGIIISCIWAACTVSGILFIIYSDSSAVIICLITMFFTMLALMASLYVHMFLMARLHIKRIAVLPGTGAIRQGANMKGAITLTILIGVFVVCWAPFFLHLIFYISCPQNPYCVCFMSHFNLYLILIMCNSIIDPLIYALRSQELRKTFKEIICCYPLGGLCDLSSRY

[2] = target: T2, Melanocyte-stimulating hormone receptor (Homo sapiens, UniProt Q01726); experiment: Percent inhibition of human melanocortin 1 receptor at 10 uM concentration
Target sequence in this assay (Q01726 whole entry, looked up): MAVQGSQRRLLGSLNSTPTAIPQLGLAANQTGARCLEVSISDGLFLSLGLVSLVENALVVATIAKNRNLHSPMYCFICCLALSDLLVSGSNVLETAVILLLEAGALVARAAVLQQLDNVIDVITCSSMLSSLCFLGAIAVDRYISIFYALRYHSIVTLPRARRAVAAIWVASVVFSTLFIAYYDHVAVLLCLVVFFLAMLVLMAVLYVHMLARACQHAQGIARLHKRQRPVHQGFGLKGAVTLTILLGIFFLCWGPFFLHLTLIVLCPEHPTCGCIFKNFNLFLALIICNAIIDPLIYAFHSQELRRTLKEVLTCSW

Melanocortin receptor 5 = Melanocortin receptor 5 (Homo sapiens, UniProt P33032); experiment: Binding affinity at melanocortin-5 receptor stably transfected in HEK 293 cells using [125I]NDP-MSH as radiolabeled; format: cell-based, HEK293
Chain of Melanocortin receptor 5 (P33032 whole entry): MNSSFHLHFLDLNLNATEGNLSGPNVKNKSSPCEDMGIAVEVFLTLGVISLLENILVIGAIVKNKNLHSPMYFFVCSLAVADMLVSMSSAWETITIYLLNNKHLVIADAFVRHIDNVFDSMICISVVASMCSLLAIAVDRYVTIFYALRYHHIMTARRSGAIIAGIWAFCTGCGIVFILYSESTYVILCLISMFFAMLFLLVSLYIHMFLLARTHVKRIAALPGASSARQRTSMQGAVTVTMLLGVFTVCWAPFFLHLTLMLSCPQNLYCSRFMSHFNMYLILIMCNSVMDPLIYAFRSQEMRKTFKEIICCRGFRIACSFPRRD
Method in brief: (§1)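 Competition binding at human MC1 or MC5 receptor stably expressed in HEK293 cells, with [125I]-NDP-MSH as the displaced radioligand; Ki determined.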

Melanocortin receptor 4 [3] = target: T1, Melanocortin receptor 4; experiment: Intrinsic activity towards human alpha-MSH stimulated cAMP level in HEK293 cells by 10 uM compound
[4] = target: T2, Melanocyte-stimulating hormone receptor; experiment: Binding affinity at melanocortin-1 receptor stably transfected in HEK 293 cells using [125I]NDP-MSH as radiolabeled; format: cell-based, HEK293; method in brief: as §1
Target sequence in this assay (Q01726 whole entry): as the sequence (Q01726 whole entry, looked up) above

Melanocortin receptor 4 [5] = target: T1, Melanocortin receptor 4; experiment: Intrinsic activity towards human alpha-MSH stimulated cAMP level in HEK293 cells

Chain of Melanocortin receptor 3 (P41968 whole entry): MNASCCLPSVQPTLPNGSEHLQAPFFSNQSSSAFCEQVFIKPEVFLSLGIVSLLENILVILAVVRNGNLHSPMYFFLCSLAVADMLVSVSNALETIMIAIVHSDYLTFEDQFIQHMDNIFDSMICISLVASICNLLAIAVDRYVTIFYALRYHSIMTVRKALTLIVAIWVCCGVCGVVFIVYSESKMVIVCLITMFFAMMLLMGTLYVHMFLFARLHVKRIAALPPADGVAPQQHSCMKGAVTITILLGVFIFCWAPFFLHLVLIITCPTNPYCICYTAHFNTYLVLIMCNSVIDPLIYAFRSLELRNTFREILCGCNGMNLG

| Compound | Ki (Melanocortin receptor 3) [nM] | Ki (Melanocortin receptor 4 [1]) [nM] | other results |
| --- | --- | --- | --- |
| O=C(NC1CCCC1)N[C@H](Cc1ccc(Cl)cc1Cl)C(=O)N1CCN(c2ccccc2CNCCc2cccs2)CC1 | 580 | 1.3 |  |
| O=C(N[C@H](Cc1cccc2ccccc12)C(=O)N1CCN(c2ccccc2CNCCc2cccs2)CC1)OCc1ccccc1 |  | 420 |  |
| O=C(N[C@H](Cc1cnc[nH]1)C(=O)N1CCN(c2ccccc2CNCCc2cccs2)CC1)OCc1ccccc1 |  | 3600 |  |
| O=C(N[C@H](Cc1ccc(Cl)cc1Cl)C(=O)N1CCN(c2ccccc2CNCCc2cccs2)CC1)c1ccccc1 | 1600 | 3.1 |  |
| CCNC(=O)N[C@H](Cc1ccc(Cl)cc1Cl)C(=O)N1CCN(c2ccccc2CNCCc2cccs2)CC1 | 790 | 1.7 | inhibition [2]: 18%; Ki (Melanocortin receptor 5): 300 nM |
| NCCN[C@H](Cc1ccc(Cl)cc1Cl)C(=O)N1CCN(c2ccccc2CNCCc2cccs2)CC1 |  | 18 | IA (Melanocortin receptor 4 [3]): < 3% |
| O=C([C@@H](Cc1ccc(Cl)cc1Cl)NCC1CC1)N1CCN(c2ccccc2CNCCc2cccs2)CC1 |  | 18 | IA (Melanocortin receptor 4 [3]): < 3% |
| O=C(N[C@H](Cc1ccc(Cl)cc1Cl)C(=O)N1CCN(c2ccccc2CNCCc2cccs2)CC1)OCc1ccccc1 |  | 23 |  |
| COC(=O)CCC(=O)N[C@H](Cc1ccc(Cl)cc1Cl)C(=O)N1CCN(c2ccccc2CNCCc2cccs2)CC1 | 830 | 2.8 |  |
| O=C(N[C@H](Cc1ccc(Cl)cc1Cl)C(=O)N1CCN(c2ccccc2CNCCc2cccs2)CC1)OCCF | 790 | 3.2 | Ki [4]: 1000 nM; Ki (Melanocortin receptor 5): 560 nM |
| O=C(NCCO)N[C@H](Cc1ccc(Cl)cc1Cl)C(=O)N1CCN(c2ccccc2CNCCc2cccs2)CC1 | 390 | 2.9 | inhibition [2]: 8%; Ki (Melanocortin receptor 5): 350 nM |
| O=C(N[C@H](Cc1csc2ccccc12)C(=O)N1CCN(c2ccccc2CNCCc2cccs2)CC1)OCc1ccccc1 |  | 1100 |  |
| O=C(N[C@H](Cc1c[nH]c2ccccc12)C(=O)N1CCN(c2ccccc2CNCCc2cccs2)CC1)OCc1ccccc1 |  | 2300 |  |
| NCCC(=O)N[C@H](Cc1ccc(Cl)cc1Cl)C(=O)N1CCN(c2ccccc2CNCCc2cccs2)CC1 |  |  | IA (Melanocortin receptor 4 [5]): < 3% |
| O=C([C@@H](Cc1ccc(Cl)cc1Cl)NCc1nccs1)N1CCN(c2ccccc2CNCCc2cccs2)CC1 |  | 16 | IA (Melanocortin receptor 4 [3]): < 3% |
| O=C(N[C@H](Cc1ccc(Cl)cc1Cl)C(=O)N1CCN(c2ccccc2CNCCc2cccs2)CC1)N1CCCC1 | 670 | 1.5 | Ki [4]: 6900 nM; Ki (Melanocortin receptor 5): 160 nM |
| O=C(NC1CC1)N[C@H](Cc1ccc(Cl)cc1Cl)C(=O)N1CCN(c2ccccc2CNCCc2cccs2)CC1 | 860 | 2.1 |  |
| CN(C)C(=O)N[C@H](Cc1ccc(Cl)cc1Cl)C(=O)N1CCN(c2ccccc2CNCCc2cccs2)CC1 | 560 | 2 | Ki [4]: 6800 nM; Ki (Melanocortin receptor 5): 350 nM |

| Compound | Ki (Melanocortin receptor 3) [nM] | Ki (Melanocortin receptor 4 [1]) [nM] | other results |
| --- | --- | --- | --- |
| CC(=O)N[C@H](Cc1ccc(Cl)cc1Cl)C(=O)N1CCN(c2ccccc2CNCCc2cccs2)CC1 | 570 | 2.4 | inhibition [2]: 31%; Ki (Melanocortin receptor 5): 730 nM |
| NCCC(=O)N[C@H](Cc1ccc(Cl)cc1)C(=O)N1CCN(c2ccccc2CNCCc2cccs2)CC1 |  |  | IA (Melanocortin receptor 4 [5]): 14% |
| CS(=O)(=O)N[C@H](Cc1ccc(Cl)cc1Cl)C(=O)N1CCN(c2ccccc2CNCCc2cccs2)CC1 |  | 14 | IA (Melanocortin receptor 4 [3]): < 3% |
| CC(C)OC(=O)N[C@H](Cc1ccc(Cl)cc1Cl)C(=O)N1CCN(c2ccccc2CNCCc2cccs2)CC1 | 1300 | 4.5 | inhibition [2]: 9%; Ki (Melanocortin receptor 5): 680 nM |
| CC(C)NC(=O)N[C@H](Cc1ccc(Cl)cc1Cl)C(=O)N1CCN(c2ccccc2CNCCc2cccs2)CC1 | 450 | 1.4 |  |
| N[C@H](Cc1ccc(Cl)cc1Cl)C(=O)N1CCN(c2ccccc2CNCCc2cccs2)CC1 |  | 94 | IA (Melanocortin receptor 4 [3]): < 3% |
| NCCCC(=O)N[C@H](Cc1ccc(Cl)cc1Cl)C(=O)N1CCN(c2ccccc2CNCCc2cccs2)CC1 | 950 | 2 |  |
| COC(=O)N[C@H](Cc1ccc(Cl)cc1Cl)C(=O)N1CCN(c2ccccc2CNCCc2cccs2)CC1 | 810 | 5 |  |
| O=C(N[C@H](Cc1cscn1)C(=O)N1CCN(c2ccccc2CNCCc2cccs2)CC1)OCc1ccccc1 |  | > 10000 |  |
| COc1ccc2ccccc2c1CCCCN1CCN(CC(c2ccc(F)cc2)N2CCN(C(C)C)CC2)CC1 (configuration not stated) |  | 7.9 |  |
| O=C(N[C@H](Cc1ccc(O)cc1)C(=O)N1CCN(c2ccccc2CNCCc2cccs2)CC1)OCc1ccccc1 |  | 5700 |  |
| O=C(N[C@H](Cc1ccc(Cl)cc1)C(=O)N1CCN(c2ccccc2CNCCc2cccs2)CC1)C1CCCNC1 (some centres not stated) |  |  | IA (Melanocortin receptor 4 [5]): 12% |
| CCOC(=O)N[C@H](Cc1ccc(Cl)cc1Cl)C(=O)N1CCN(c2ccccc2CNCCc2cccs2)CC1 | 800 | 4.6 |  |
| O=C(NCc1ccccc1F)N[C@H](Cc1ccc(Cl)cc1Cl)C(=O)N1CCN(c2ccccc2CNCCc2cccs2)CC1 |  | 5 |  |
| CC(C)(C)NC(=O)N[C@H](Cc1ccc(Cl)cc1Cl)C(=O)N1CCN(c2ccccc2CNCCc2cccs2)CC1 | 1000 | 2.4 |  |
| O=C([C@@H](Cc1ccc(Cl)cc1Cl)NCc1ccccc1)N1CCN(c2ccccc2CNCCc2cccs2)CC1 |  | 31 | IA (Melanocortin receptor 4 [3]): < 3% |
| CC(C)CN[C@H](Cc1ccc(Cl)cc1Cl)C(=O)N1CCN(c2ccccc2CNCCc2cccs2)CC1 |  | 23 | IA (Melanocortin receptor 4 [3]): < 3% |
